# Data reported in ChEMBL document CHEMBL1955853, “Discovery of 3,4-dihydropyrimidin-2(1H)-ones with inhibitory activity against HIV-1 replication” (Bioorg Med Chem Lett, 2012).
# Tests used:
# [1] = Cytotoxicity against human CEMx174 cells; format: cell-based
# How it was run: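 CC50 is the compound concentration that reduces viability of uninfected cells by 50%. Values are the geometric mean of two determinations, with each value within 25% of the mean.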
# [2] = test system: Human immunodeficiency virus 1; test: Antiviral activity against HIV1 LAI infected in human CEMx174 cells coexpressing GFP preincubated for 1 hr measured after 5 days by fluorimetry; format: functional, organism-based; conditions: Human immunodeficiency virus 1, LAI
# How it was run: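 CEM reporter cells carrying an EGFP cassette driven by the HIV promoter were seeded at 4000 cells/well. They were infected with HIV-1 LAI at MOI 3 and incubated 5 days at 37 °C, 5% CO2. EGFP fluorescence intensity was read on a plate reader. Values are the geometric mean of two determinations, with each value within 25% of the mean.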
EC50 [2] [µM],SMILES,CC50 [1] [µM]
0.431,CC1=C(C(=O)OCC2CCCCC2)C(c2ccc(O)cc2)NC(=O)N1 (stereo not given),> 10
1.27,COc1cccc(C2NC(=O)NC(C)=C2C(=O)OCC2CCCCC2)c1 (stereo not given),> 10
> 10,O=C1NC(c2ccccc2)=C(C(=O)OCC2CCCCC2)C(c2cccc(O)c2)N1 (stereo not given),> 10
> 10,CC1=C(C(=O)O)C(c2cccc(O)c2)NC(=O)N1 (stereo not given),> 10
> 10,CC1=C(C(=O)OCc2ccccc2)C(c2cccc(O)c2)NC(=O)N1 (stereo not given),> 10
> 10,CC1=C(C(=O)OC2CCCCC2)C(c2cccc(O)c2)NC(=O)N1 (stereo not given),> 10
> 10,CC1=C(C(=O)NCC2CCCCC2)C(c2cccc(O)c2)NC(=O)N1 (stereo not given),–
> 10,CC1=C(C(=O)OCC2CCCCC2)C(c2cccc(O)c2)NC(=O)N1C (stereo not given),> 10
> 10,CC1=C(C(=O)OCC2CCCCC2)C(c2cccc(O)c2)N(C)C(=O)N1 (stereo not given),> 10
> 10,Cc1nc(=O)[nH]c(-c2cccc(O)c2)c1C(=O)OCC1CCCCC1,> 10
> 10,CC1=C(C(=O)OCC2CCCCC2)C(c2cccc(O)c2)NC(=S)N1 (stereo not given),> 10
0.286,CCCC1=C(C(=O)OCC2CCCCC2)C(c2cccc(O)c2)NC(=O)N1 (stereo not given),> 10
> 10,CC(C)C1=C(C(=O)OCC2CCCCC2)C(c2cccc(O)c2)NC(=O)N1 (stereo not given),–
> 10,O=C1NC(C2CC2)=C(C(=O)OCC2CCCCC2)C(c2cccc(O)c2)N1 (stereo not given),> 10
0.359,O=C1NC(CCl)=C(C(=O)OCC2CCCCC2)C(c2cccc(O)c2)N1 (stereo not given),> 3
2.2,C#CC1=C(C(=O)OCC2CCCCC2)C(c2cccc(O)c2)NC(=O)N1 (stereo not given),> 1
> 10,CCC1=C(C(=O)OCC2CCCCC2)C(c2cccc(O)c2)NC(=S)N1 (stereo not given),> 10
> 10,CC1=C(C(=O)OCC2CCCCC2)C(c2ccccc2O)NC(=O)N1 (stereo not given),> 10
0.031,CCC1=C(C(=O)OCC2CCCCC2)C(c2ccc(O)cc2)NC(=O)N1 (stereo not given),> 10

EC50 [2] [µM],SMILES,CC50 [1] [µM]
0.335,CCC1=C(C(=O)OCC2CCCCC2)C(c2cccc([N+](=O)[O-])c2)NC(=O)N1 (stereo not given),> 10
0.159,CCC1=C(C(=O)OCC2CCCCC2)C(c2cccc(N)c2)NC(=O)N1 (stereo not given),> 10
0.141,CCC1=C(C(=O)OCC2CCCCC2)C(c2ccc([N+](=O)[O-])cc2)NC(=O)N1 (stereo not given),> 10
0.151,CCC1=C(C(=O)OCC2CCCCC2)C(c2ccc(N)cc2)NC(=O)N1 (stereo not given),> 10
0.108,CCC1=C(C(=O)OCC2CCCCC2)C(c2ccc(NC)cc2)NC(=O)N1 (stereo not given),> 10
0.063,CCC1=C(C(=O)OCC2CCCCC2)C(c2ccc(NC(C)=O)cc2)NC(=O)N1 (stereo not given),> 10
0.177,CCC1=C(C(=O)OCC2CCCCC2)C(c2ccc(N(C)C)cc2)NC(=O)N1 (stereo not given),> 10
0.061,CCC1=C(C(=O)OCC2CCCCC2)C(c2ccc(C#N)cc2)NC(=O)N1 (stereo not given),> 10
0.122,CCC1=C(C(=O)OCC2CCCCC2)C(c2ccc(C(=O)OC)cc2)NC(=O)N1 (stereo not given),> 10
> 10,CCC1=C(C(=O)OCC2CCCCC2)C(c2ccc(C(=O)O)cc2)NC(=O)N1 (stereo not given),> 10
0.088,CCC1=C(C(=O)OCC2CCCCC2)C(c2ccc(Cl)cc2)NC(=O)N1 (stereo not given),> 10
0.024,CCC1=C(C(=O)OCC2CCCCC2)C(c2ccc(F)cc2)NC(=O)N1 (stereo not given),> 10
0.233,CC1=C(C(=O)OCC2CCCCC2)[C@H](c2cccc(O)c2)NC(=O)N1,> 10
> 10,CC1=C(C(=O)OCC2CCCCC2)[C@@H](c2cccc(O)c2)NC(=O)N1,> 10
0.038,CCC1=C(C(=O)OCC2CCCCC2)[C@H](c2cccc(O)c2)NC(=O)N1,> 10
> 10,CCC1=C(C(=O)OCC2CCCCC2)[C@@H](c2cccc(O)c2)NC(=O)N1,> 10
> 10,CCOC(=O)C1=C(C)NC(=O)NC1c1cccc(O)c1 (stereo not given),–
0.529,CC1=C(C(=O)OCC2CCCCC2)C(c2cccc(O)c2)NC(=O)N1 (racemic),> 10
0.087,CCC1=C(C(=O)OCC2CCCCC2)C(c2cccc(O)c2)NC(=O)N1 (racemic),> 10

SMILES,EC50 [2] [µM],CC50 [1] [µM]
Cc1ccnc2c1NC(=O)c1cccnc1N2C1CC1 [NEVIRAPINE],0.15,> 10
